This passage reports Activity results from ChEMBL document CHEMBL1153954, “Promiscuous aggregate-based inhibitors promote enzyme unfolding” (J Med Chem, 2009).

The target of this experiment is AmpC (Escherichia coli) (UniProt Q83TT7). Description: Inhibition of Escherichia coli AmpC assessed as induction of protein unfolding measured by trypsin mediated degradation of compound-AmpC enzyme complex at 250 uM after 15 mins by gel electrophoresis. Put shortly: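 AmpC β-lactamase (0.5 μM) in 50 mM KPi, pH 7.0, with or without aggregator at 250 μM (1% DMSO final). Trypsin (0.01 or 0.025 mg/mL) added after 5 min. Digestion ran at room temperature for 0 min to 4 h. Samples were boiled 2 min in DTT-containing loading buffer, run on SDS-PAGE, and the β-lactamase band was scored against compound-free enzyme.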

Activity calls are given as the source filed them. The rule behind the calls is not given here.

Chain of AmpC (Escherichia coli) (Q83TT7 as listed by the source): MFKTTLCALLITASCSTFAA

For the compound `O=S(=O)(O)c1cc(O)c(/N=N/c2ccc3ccccc3c2O)c2ccccc12`, the result was Active.
